Data set [1] is described as follows: Plasma pharmacokinetics of chemotherapy in absence or presence of axitinib. The format is in vivo, human. As to conditions: for Plasma pharmacokinetic parameters (Cmax, AUC, clearance, volume of distribution) in the absence or presence of axitinib: comparison in words; for clearance: CL; for Vd: Vz; for half-life: t½.
Data set [2] has as its system patients with advanced NSCLC. As to conditions: phase II, single-agent axitinib, ref Schiller et al, 2009; cited from earlier work.
The test system of data set [3] is patients with advanced solid tumours. In words: Safety: treatment-related adverse events. It counts as in vivo, human. In a few lines:
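Adverse events were monitored throughout in every patient given ≥1 dose and graded by CTCAE version 3.0. Physical examinations were done at baseline, on days 1, 8 and 15 of each cycle and 28 days after the last dose.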

The test system is the same in data set [4]. Briefly: Haematologic laboratory abnormalities. The format is in vivo, human. The following applies: All grades; Total column = both chemotherapy cohorts.
Data set [5] has as its system advanced solid tumours. Briefly: Best tumour response by RECIST 1.0. It counts as in vivo, human.
The format of data set [6] is in vivo. As to conditions: human, plasma, oral; for AUC(0-t): AUC0-24, Mean (%CV); for Cmax / Vd/F / half-life: Mean (%CV); for Vd/F: Vz/F; for half-life: t½.
For data set [7], the system named is patients with advanced solid tumours. The format is in vivo, human. As to conditions: for Dose-limiting toxicities: first cycle; for MTD of axitinib: continuously.
Data set [8] relates to human liver microsomes. The following applies: in vitro, ref unpublished data; cited from earlier work.
Where [9] appears, read: human, plasma, intravenous, Mean (%CV), paclitaxel (+carboplatin) + axitinib, cycle 1 day 1, n=12.
Where [10] appears, read: human, plasma, intravenous, Mean (%CV), paclitaxel (+carboplatin) without axitinib, cycle 2 day 1, n=12.
Setting [11] is: carboplatin (+paclitaxel) + axitinib, cycle 1 day 1, PUF, n=12.
[12] abbreviates: carboplatin (+paclitaxel) without axitinib, cycle 2 day 1, PUF, n=12.
The mark [13] stands for this setting: All grades, Total column = both chemotherapy cohorts.
Where [14] appears, read: grade >=3, across both treatment arms.
[15] abbreviates: 5 mg b.i.d., axitinib 5 mg b.i.d. + gemcitabine/cisplatin, cycle 1 day 1.
[16] abbreviates: 5 mg b.i.d., axitinib + paclitaxel/carboplatin, cycle 1 day 1, dose-normalised to 5 mg b.i.d.
The mark [17] stands for this setting: 5 mg b.i.d., axitinib alone, steady state, cohorts 1–3 pooled, dose-normalised to 5 mg b.i.d.
The mark [18] stands for this setting: 5 mg, axitinib alone 5 mg b.i.d., steady state, gemcitabine/cisplatin cohort.
The mark [19] stands for this setting: human, plasma, intravenous, Mean (%CV), gemcitabine (+cisplatin) + axitinib, cycle 1 day 1, n=17.
[20] abbreviates: human, plasma, intravenous, Mean (%CV), gemcitabine (+cisplatin) without axitinib, cycle 2, n=17.

Where two headings read alike, the source gives them in different places.

Turning to `O=c1ccn([C@@H]2O[C@H](CO)[C@@H](O)C2(F)F)c(=O)[nH]1` [dFdU, 2′,2′-difluorodeoxyuridine], the “Plasma pharmacokinetic parameters (Cmax, AUC, clearance, volume of distribution) in the absence or presence of axitinib” value (“Plasma pharmacokinetic parameters” for short) in data set [1] was “similar”.
Broadly, the clearance is the volume of plasma or blood freed of the substance per unit of time. Usually Cmax stands for the maximum level reached in the sampled fluid or tissue. In general, Vd refers to a proportionality between amount in the body and measured concentration, not a real space. As a reminder, the half-life is how long it takes for the measured level to halve. `CC(=O)O[C@H]1C(=O)[C@@]2(C)[C@H]([C@H](OC(=O)c3ccccc3)[C@]3(O)C[C@H](OC(=O)[C@H](O)[C@@H](NC(=O)c4ccccc4)c4ccccc4)C(C)=C1C3(C)C)[C@]1(OC(C)=O)CO[C@@H]1C[C@@H]2O` [Paclitaxel, paclitaxel]: the “Plasma pharmacokinetic parameters” value in data set [1] was “similar”. For the same compound, in data set [1] (setting [9]), the clearance is 303 mL/min, the volume of distribution (Vd) turned out to be 229 L and the half-life is 8.64 h. Further, in data set [1] (setting [10]), the clearance was 360 mL/min, the Vd was 285 L and the half-life is 8.36 h. Further, the Cmax in data set [1] (human, plasma, intravenous, Cmax, Mean (%CV), paclitaxel (+carboplatin) + axitinib, cycle 1 day 1, plasma, n=12) was 7180 ng/mL.
In the case of `N.N.O=C([O-])C1(C(=O)[O-])CCC1.[Pt+2]` [Carboplatin, carboplatin], in data set [1] (setting [11]), the “CL, Mean (%CV)” value is recorded as 13.7 (31) l h^−1; the “Vz, Mean (%CV)” value is on record as 44.8 (15) l; the “t½, Mean (%CV)” value is listed as 2.44 (29) h. Besides, in data set [1] (setting [12]), the “CL, Mean (%CV)” value is reported as 12.6 (32) l h^−1; the “Vz, Mean (%CV)” value is given as 45.2 (18) l; the “t½, Mean (%CV)” value is 2.62 (21) h. Further, the “Plasma pharmacokinetic parameters” value in data set [1] is on record as “similar”.
The term AUC(0-t) denotes exposure summed from dosing to a finite time, without extrapolation to infinity. What is called Vd/F is the volume of distribution divided by bioavailability. As for `CNC(=O)c1ccccc1Sc1ccc2c(/C=C/c3ccccn3)n[nH]c2c1` [Axitinib, axitinib], the “median OS” value in data set [2] is 14.8 months. In addition, in data set [3] (12 patients with squamous cell NSCLC), the “Grade >=3 haemoptysis” value is given as “No grade⩾3 haemoptysis occurred”. In data set [3] (setting [13]), the “Decreased appetite, treatment-related AE” value is 7 (14.3) n (%); the “Diarrhoea, treatment-related AE” value is listed as 17 (34.7) n (%); the “Dizziness, treatment-related AE” value is given as 5 (10.2) n (%); the “Dysgeusia, treatment-related AE” value is recorded as 6 (12.2) n (%). Besides, in data set [3] (setting [13]), the “Dysphonia, treatment-related AE” value is 7 (14.3) n (%); the “Epistaxis, treatment-related AE” value is recorded as 8 (16.3) n (%); the “Fatigue, treatment-related AE” value is 14 (28.6) n (%); the “Hand–foot syndrome, treatment-related AE” value was 9 (18.4) n (%). In data set [3] (setting [13]), the “Headache, treatment-related AE” value is given as 7 (14.3) n (%); the “Hypertension, treatment-related AE” value is 18 (36.7) n (%); the “Nausea, treatment-related AE” value was 8 (16.3) n (%); the “Proteinuria, treatment-related AE” value is 10 (20.4) n (%). In addition, the “Rash, treatment-related AE” value in data set [3] (setting [13]) is on record as 7 (14.3) n (%). Besides, in data set [3] (Grade 3/4, all patients), the “Anaemia reported as treatment-related AE” value was determined as 2.0% and the “Leukopenia reported as treatment-related AE” value was 2.0%. In data set [3] (all grades, all 49 patients), this compound displayed a Treatment-related diarrhoea of 34.7%, a Treatment-related fatigue of 28.6% and a Treatment-related hypertension of 36.7%. Also, in data set [3] (all patients), the “Grade 5 treatment-related AEs” value is “No cases” and the “Grade >=3 haemoptysis” value is on record as “No cases”. Also, in data set [3] (gemcitabine/cisplatin cohort), the “Patients with axitinib dose reduced” value is 28.6% and the “Patients with axitinib dosing interrupted” value amounted to 66.7%. Also, in data set [3] (setting [14]), the Treatment-related fatigue is 10.2% and the Treatment-related hypertension was 10.2%. Further, in data set [3] (paclitaxel/carboplatin cohorts), the “Patients with axitinib dose reduced” value was 35.7% and the “Patients with axitinib dosing interrupted” value is 35.7%. Also, in data set [4], the “Anaemia, haematologic laboratory abnormality” value is recorded as 48 (100) n (%); the “Leukopenia, haematologic laboratory abnormality” value was 46 (95.8) n (%); the “Lymphopenia, haematologic laboratory abnormality” value is 40 (83.3) n (%); the “Neutropenia, haematologic laboratory abnormality” value is listed as 46 (95.8) n (%). The “Thrombocytopenia, haematologic laboratory abnormality” value in data set [4] is reported as 43 (89.6) n (%). Besides, in data set [5] (other tumour types), the “Objective responses, number of patients” value came to 5 n. For the same compound, the “Objective responses, number of patients” value in data set [5] (patients with NSCLC) is 5 n. Moreover, the “Objective responses, number of patients” value in data set [5] (patients with melanoma) is given as 2 n. In data set [5] (patients with ovarian cancer), the “Objective responses, number of patients” value is recorded as 3 n. Further, in data set [6] (setting [15]), the AUC(0-t) is 444 ng·h/mL, the Vd/F worked out at 168 L and the half-life was 2.66 h. For the same compound, in data set [6] (setting [16]), the area under the curve AUC(0-t) was found to be 535 ng·h/mL and the Vd/F stood at 133 L. In data set [6] (setting [17]), this compound had an AUC(0-t) of 404 ng·h/mL and a Vd/F of 108 L. The Cmax in data set [6] (5 mg b.i.d., axitinib 5 mg b.i.d. + gemcitabine/cisplatin, cycle 1 day 1, n=20) was 41.7 ng/mL. Moreover, the Cmax in data set [6] (5 mg b.i.d., axitinib + paclitaxel/carboplatin, cycle 1 day 1, cohorts 1–3 pooled, dose-normalised to 5 mg b.i.d., n=12) was determined as 46 ng/mL. Also, the Cmax in data set [6] (5 mg b.i.d., axitinib alone, steady state, cycle 1 day –1, cohorts 1–3 pooled, dose-normalised to 5 mg b.i.d., n=12) was determined as 39 ng/mL. In addition, in data set [6] (setting [18]), the AUC(0-t) came out at 416 ng·h/mL, the Vd/F is 157 L and the half-life is 2.68 h. The highest level in data set [6] (5 mg, axitinib alone 5 mg b.i.d., steady state, gemcitabine/cisplatin cohort, n=20) (Cmax) was 41 ng/mL. Besides, the half-life in data set [6] (axitinib + paclitaxel/carboplatin, cycle 1 day 1) was 2.7 h. In addition, in data set [7] (axitinib 5 mg b.i.d. with gemcitabine/cisplatin), the Dose-limiting toxicities entry is given as “fatigue”. Also, the Dose-limiting toxicities result in data set [7] (cohort 1, axitinib lead-in 1 mg b.i.d., with paclitaxel/carboplatin) is listed as “None”. For the same compound, the Dose-limiting toxicities entry in data set [7] (cohort 2, axitinib lead-in 3 mg b.i.d., with paclitaxel/carboplatin) is “None”. In addition, in data set [7] (cohort 3, axitinib 5 mg b.i.d., with paclitaxel/carboplatin), the Dose-limiting toxicities entry is reported as “Febrile neutropenia (n=1)”. Besides, in data set [7] (cohort 3, axitinib 5 mg b.i.d., with paclitaxel/carboplatin, listed as axitinib), the Dose-limiting toxicities entry was “febrile neutropenia”. In data set [7] (with cisplatin 80 mg m^-2 (day 1) and gemcitabine 1250 mg m^-2 (days 1 and 8)), this compound gave an MTD of axitinib of 5 mg b.i.d. The compound also yielded an MTD of axitinib in data set [7] (with paclitaxel 200 mg m^-2 and carboplatin AUC 6 mg min ml^-1) of 5 mg b.i.d. In data set [8], the “Enzymes mediating axitinib metabolism” value is “primarily mediated by CYP3A4 and to a lesser extent by CYP1A2, CYP2C19 and UDP-glucuronosyltransferase 1A1”.
As usually defined, the AUC(0-inf) is the area under the concentration-time curve extrapolated to infinity. Regarding `Nc1ccn([C@@H]2O[C@H](CO)[C@@H](O)C2(F)F)c(=O)n1` [Gemcitabine, 2′,2′-difluorodeoxycytidine], in data set [1], the “Plasma pharmacokinetic parameters” value is “similar”. For the same compound, in data set [1] (human, plasma, intravenous), the AUC(0-inf) was 11700 ng·h/mL. For the same compound, in data set [1] (setting [19]), the clearance worked out at 3620 mL/min and the Vd came out at 95.5 L. In data set [1] (setting [20]), the clearance is 3730 mL/min and the Vd came to 91.5 L.

Source of the values: publication PMC3494447 (British Journal of Cancer, 2012).
